Laboratory results published in ChEMBL document CHEMBL4837261, “Optimization of TopoIV Potency, ADMET Properties, and hERG Inhibition of 5-Amino-1,3-dioxane-Linked Novel Bacterial Topoisomerase Inhibitors: Identification of a Lead with In Vivo Efficacy against MRSA” (J Med Chem, 2021).
≈ marks a conversion by molar mass, not a printed value. Calls of active or inactive are those of the source. The calls are words filed in the database; no cut-off is given here.

How the values were obtained:
[1] = test system: Staphylococcus aureus; assay: Antibacterial activity against Staphylococcus aureus ATCC 29213 by CLSI method; type: functional
[2] = test system: Staphylococcus aureus; assay: Antibacterial activity against methicillin-resistant Staphylococcus aureus USA300 by CLSI method; type: functional
[3] = test system: Staphylococcus aureus; assay: Antibacterial activity against cystic fibrosis isolate Staphylococcus aureus by CLSI method; type: functional
[4] = biological target: DNA gyrase (Staphylococcus aureus, UniProt P0A0K8+P20831); assay: Inhibition of Staphylococcus aureus Gyrase supercoiling activity assessed as reduction in supercoiling pBR322 DNA by measuring relaxation by bromophenol blue staining based TAE gel method; type: protein-complex assay
[5] = biological target: Topoisomerase IV (Staphylococcus aureus, UniProt P0C1S7+P0C1U9); assay: Inhibition of Staphylococcus aureus topoisomerase IV decatenation activity using kDNA as substrate by ethidium bromide/bromophenol blue staining based agarose gel electrophoresis analysis; type: protein-complex assay
[6] = test system: Staphylococcus aureus; assay: Selectivity index, ratio of IC50 for inhibition of Staphylococcus aureus topoisomerase IV decatenation activity to IC50 for inhibition of Staphylococcus aureus DNA gyrase supercoiling activity
In short: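 Both IC50s were measured in gel-based assays with S. aureus enzymes: supercoiling inhibition for DNA gyrase and decatenation inhibition for TopoIV. The ratio is TopoIV IC50 divided by gyrase IC50.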

[7] = biological target: DNA gyrase (Staphylococcus aureus, UniProt P0A0K8+P20831, D83N); assay: Inhibition of Staphylococcus aureus DNA Gyrase D83N mutant assessed as reduction in supercoiling pBR322 DNA by measuring relaxation by bromophenol blue staining based TAE gel method
[8] = test system: Staphylococcus aureus; assay: Selectivity ratio of IC50 for inhibition of Staphylococcus aureus Gyrase D83N mutant to IC50 for inhibition of Staphylococcus aureus Gyrase
In short: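 Ratio of two IC50s: the IC50 from the D83N mutant gyrase supercoiling assay (commercial kit) divided by the IC50 from the gel-based wild-type S. aureus gyrase supercoiling assay.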

[9] = test system: Staphylococcus aureus; assay: Antibacterial activity against Staphylococcus aureus 3527 by CLSI method; type: functional
[10] = test system: Staphylococcus aureus; assay: Antibacterial activity against Staphylococcus aureus harbouring GyrA D83N mutant by CLSI method; type: functional
[11] = test system: Staphylococcus aureus; assay: Antibacterial activity against Staphylococcus aureus by CLSI method; type: functional
In short: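 MICs were determined by broth microdilution per CLSI guidelines, in triplicate at minimum. Strains were S. aureus ATCC 29213, MRSA USA300 and a cystic fibrosis respiratory isolate, and ranges are given where seen.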

[12] = test system: Enterococcus sp.; assay: Antibacterial activity against Enterococcus sp. by CLSI method; type: functional
[13] = test system: Streptococcus pneumoniae; assay: Antibacterial activity against Streptococcus pneumoniae by CLSI method; type: functional
[14] = test system: Acinetobacter baumannii; assay: Antibacterial activity against Acinetobacter baumannii by CLSI method; type: functional
[15] = test system: Bacillus anthracis; assay: Antibacterial activity against Bacillus anthracis by CLSI method; type: functional
[16] = Growth inhibition of human K/VP.5 cells incubated for 48 hrs by NBTI cell counting analysis; type: functional; conditions: K562, 48 h
[17] = biological target: T1, DNA gyrase (Staphylococcus aureus) (UniProt P0A0K8+P20831); assay: Inhibition of Staphylococcus aureus DNA Gyrase assessed as reduction in supercoiling pBR322 DNA by measuring induction of single strand breaks at 100 uM by ethidium bromide staining based agarose gel electrophoresis; type: protein-complex assay
[18] = biological target: T1, DNA gyrase (Staphylococcus aureus); assay: Inhibition of Staphylococcus aureus DNA Gyrase assessed as reduction in supercoiling pBR322 DNA by measuring induction of double strand breaks at 200 uM by ethidium bromide staining based agarose gel electrophoresis; type: protein-complex assay
[19] = test system: Streptococcus pyogenes; assay: Antibacterial activity against Streptococcus pyogenes isolates by CLSI method; type: functional
[20] = test system: K562; assay: Growth inhibition of log-phase human K562 cells incubated for 48 hrs by NBTI cell counting analysis; type: functional, cell-based
[21] = Metabolic stability in CD1 mouse liver microsomes assessed as intrinsic clearance at 2 uM measured up to 120 mins by LC-MS/MS analysis; type: ADME, Microsome; conditions: 2 h
[22] = Metabolic stability in CD1 mouse liver microsomes assessed as half life at 2 uM measured up to 120 mins by LC-MS/MS analysis; type: ADME, Microsome
[23] = Homo sapiens, K562, 48 h, read-out: IC50

SMILES	MIC [1]	MIC [2]	MIC [3]	IC50 [4]	IC50 [5]	Ratio IC50 [6]	IC50 [7]	Ratio IC50 [8]	MIC [9]	MIC [10]	IC50 [16]	also measured
COc1ccc2ccc(F)c(C[C@H](O)[C@H]3OC[C@H](NCc4cc5c(nn4)OCCS5)CO3)c2n1	0.25 µg/mL (≈ 0.512 µM)	0.5 µg/mL (≈ 1.02 µM)	0.25 µg/mL (≈ 0.512 µM)	120 nM	4600 nM	39	12000 nM	99	0.5 µg/mL (≈ 1.02 µM)	4 µg/mL (≈ 8.19 µM)		
COc1ccc2ncc(F)c(C[C@H](O)[C@H]3OC[C@H](NCc4cnc5c(n4)OCCO5)CO3)c2n1	0.25 µg/mL (≈ 0.528 µM)	1 µg/mL (≈ 2.11 µM)	0.125 µg/mL (≈ 0.264 µM)	360 nM	19000 nM	52	29000 nM	80	1 µg/mL (≈ 2.11 µM)	8 µg/mL (≈ 16.9 µM)		
COc1ccc2ncc(F)c(C[C@H](O)[C@H]3OC[C@H](NCc4cc5c(cn4)OCCO5)CO3)c2n1	0.125 µg/mL (≈ 0.265 µM)	≤ 0.25 µg/mL	0.125 µg/mL (≈ 0.265 µM)	39 nM	1300 nM		13000 nM		0.25 µg/mL (≈ 0.529 µM)	4 µg/mL (≈ 8.47 µM)	145000 nM	MIC50 [11]: 0.25 µg/mL (≈ 0.529 µM); MIC50 [12]: 0.12 µg/mL (≈ 0.254 µM); MIC50 [13]: 0.5 µg/mL (≈ 1.06 µM); MIC50 [14]: 64 µg/mL (≈ 135 µM); MIC50 [15]: 2 µg/mL (≈ 4.23 µM); MIC90 [15]: 8 µg/mL (≈ 16.9 µM)
O=C(O)c1cn(C2CC2)c2cc(N3CCNCC3)c(F)cc2c1=O												Activity [17]: Active; Activity [18]: Active
COc1ccc2ncc(F)c(C[C@H](O)[C@H]3OC[C@H](NCc4cc5c(nn4)OCCO5)CO3)c2c1	1 µg/mL (≈ 2.12 µM)	2 µg/mL (≈ 4.23 µM)	0.5 µg/mL (≈ 1.06 µM)	840 nM	8500 nM	10	51000 nM	60	2 µg/mL (≈ 4.23 µM)	16 µg/mL (≈ 33.9 µM)		
COc1ccc2ncc(F)c(C[C@H](O)[C@H]3OC[C@H](NCc4cc5c(nn4)OCCS5)CO3)c2c1	0.25 µg/mL (≈ 0.512 µM)	0.5 µg/mL (≈ 1.02 µM)	0.25 µg/mL (≈ 0.512 µM)	56 nM	4800 nM	87	19000 nM	336	0.5 µg/mL (≈ 1.02 µM)	8 µg/mL (≈ 16.4 µM)		MIC50 [11]: 0.5 µg/mL (≈ 1.02 µM); MIC50 [12]: 0.25 µg/mL (≈ 0.512 µM); MIC50 [13]: 1 µg/mL (≈ 2.05 µM); MIC50 [14]: > 64 µg/mL
C[C@H]1COc2c(N3CCN(C)CC3)c(F)cc3c(=O)c(C(=O)O)cn1c23.C[C@H]1COc2c(N3CCN(C)CC3)c(F)cc3c(=O)c(C(=O)O)cn1c23.O [LEVOFLOXACIN]												MIC50 [19]: 8 µg/mL; MIC90 [19]: 64 µg/mL
COc1ccc2ncc(F)c(C[C@H](O)[C@H]3OC[C@H](NCc4ccc5c(c4)OCCO5)CO3)c2c1	0.125 µg/mL (≈ 0.266 µM)	0.125 µg/mL (≈ 0.266 µM)	0.25 µg/mL (≈ 0.531 µM)	31 nM	2300 nM	73	2200 nM	72	0.125 µg/mL (≈ 0.266 µM)	4 µg/mL (≈ 8.5 µM)		MIC50 [11]: 0.06 µg/mL (≈ 0.128 µM); MIC50 [12]: 0.06 µg/mL (≈ 0.128 µM); MIC50 [13]: 1 µg/mL (≈ 2.13 µM); MIC50 [14]: 64 µg/mL (≈ 136 µM)
COc1ccc2ncc(F)c(C(O)C[C@H]3OC[C@H](NCc4ccc5c(n4)NC(=O)CO5)CO3)c2c1 (mixture of isomers)	0.5 µg/mL (≈ 1.03 µM)	0.25 µg/mL (≈ 0.516 µM)	0.5 µg/mL (≈ 1.03 µM)	520 nM	2600 nM				≤ 0.5 µg/mL	4 µg/mL (≈ 8.26 µM)	> 50000 nM	IC50 ([20]; k562): Not Active
COc1ccc2nccc(CCN3CCC(NCc4ccc5c(c4)OCCO5)CC3)c2c1												intrinsic clearance (CLint) [21]: 1940 µL/min/mg; half-life at 2 µM [22]: 2.81 min
COc1ccc2ncc(F)c(C[C@H](O)[C@H]3OC[C@H](NCc4cc5c(cn4)OCO5)CO3)c2n1	0.5 µg/mL (≈ 1.09 µM)	1 µg/mL (≈ 2.18 µM)	0.5 µg/mL (≈ 1.09 µM)	850 nM	18000 nM	22	73000 nM	86	1 µg/mL (≈ 2.18 µM)	> 8 µg/mL		
COc1ccc2ncc(F)c(C(O)C[C@H]3OC[C@H](NCc4ccc5c(n4)NC(=O)CS5)CO3)c2c1 (mixture of isomers)	0.25 µg/mL (≈ 0.499 µM)	0.25 µg/mL (≈ 0.499 µM)	0.5 µg/mL (≈ 0.999 µM)	330 nM	1500 nM				≤ 0.25 µg/mL	4 µg/mL (≈ 7.99 µM)	> 50000 nM	IC50 [20, 23]: 56000 nM
COc1ccc2ncc(F)c(C(O)C[C@H]3OC[C@H](NCc4ccc5c(n4)NC(=O)CS5)CO3)c2n1 (mixture of isomers)	≤ 0.25 µg/mL	0.125 µg/mL (≈ 0.249 µM)	0.25 µg/mL (≈ 0.498 µM)	54 nM	2800 nM				≤ 0.25 µg/mL	2 µg/mL (≈ 3.99 µM)	> 50000 nM	IC50 [20, 23]: 52100 nM
O=c1ccc2ncc(=O)n3c2n1C[C@H]3CN1CCC(NCc2cc3c(cn2)OCCC3)CC1 [GEPOTIDACIN]	0.25 µg/mL (≈ 0.557 µM)	0.25 µg/mL (≈ 0.557 µM)	0.25 µg/mL (≈ 0.557 µM)						0.25 µg/mL (≈ 0.557 µM)	8 µg/mL (≈ 17.8 µM)		Activity [17]: Active; Activity [18]: Active
COc1ccc2nccc(CCN3CCC(NCc4cc5c(cn4)OCCO5)CC3)c2c1												intrinsic clearance (CLint) [21]: 2150 µL/min/mg; half-life at 2 µM [22]: 2.54 min
COc1ccc2ncc(F)c(C[C@H](O)[C@H]3OC[C@H](NCc4ccc5c(c4)OCCO5)CO3)c2n1	0.125 µg/mL (≈ 0.265 µM)	0.125 µg/mL (≈ 0.265 µM)	0.125 µg/mL (≈ 0.265 µM)	60 nM	380 nM		2700 nM		0.125 µg/mL (≈ 0.265 µM)	4 µg/mL (≈ 8.48 µM)	30500 nM	MIC50 [11]: 0.06 µg/mL (≈ 0.127 µM); MIC50 [12]: 0.06 µg/mL (≈ 0.127 µM); MIC50 [13]: 0.5 µg/mL (≈ 1.06 µM); MIC50 [14]: 16 µg/mL (≈ 33.9 µM); MIC50 [15]: 1 µg/mL (≈ 2.12 µM); MIC90 [15]: 4 µg/mL (≈ 8.48 µM)
